Reference: ChEMBL document CHEMBL3228015, “Azaprostanoic acid derivatives. Inhibitors of arachidonic acid induced platelet aggregation” (1979)
Calls of active or inactive are those of the source. No cut-off for these calls is given here.

Experiments:
[1] = target: T1, Cyclooxygenase (Bos taurus) (UniProt O62664+O62698); test: Inhibition of cyclooxygenase activity in bovine seminal vesicles assessed as arachodonic acid dependent formation of adenochrome from L-epinephrine at concentration of one order of magnitude greater than that necessary for 100% inhibition of platelet aggregation
Procedure, shortened: (§1)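 Prostaglandin synthetase from a crude freeze-dried beef seminal vesicle powder, 6.7 mg/mL per assay, solubilized with 0.05% Triton X-100. Activity measured as arachidonic acid dependent adrenochrome formation from L-epinephrine (Takeguchi–Sih method, minor modification). Highest test concentration 5×10^-4 M; indomethacin 2×10^-5 M as reference.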

Platelet [2] = test: Inhibition of 400 uM arachidonate-induced platelet aggregation in human platelet-rich plasma at 10 uM by turbidometric method; type: functional
Procedure, shortened: (§2)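 Citrated human PRP from normal donors (no aspirin for 48 h), centrifuged at 164g to remove red cells, kept at 25 °C. Reagents added as 10 μL per 1 mL PRP. Inhibitor held at 10^-5 M while arachidonate concentration varied. Turbidometric (Born) aggregation at 37 °C over 3 min; % inhibition from a single blood sample, representative of several determinations.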

Platelet [3] = test: Inhibition of ADP-induced primary platelet aggregation in aspirin-treated human platelet-rich plasma at 100 uM after 2 mins by turbidometric method; type: functional
Procedure, shortened: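 PRP from donors free of aspirin for 48 h, centrifuged at 164g and held at 25 °C, then incubated 15 min with aspirin (1 mg/mL). Test agent (100 μM) added 2 min before 10 μM ADP. Primary aggregation compared with aspirin alone, read turbidometrically (Born) at 37 °C over 3 min.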

[4] = target: T1, Cyclooxygenase (Bos taurus); test: Inhibition of cyclooxygenase activity in bovine seminal vesicles assessed as arachodonic acid dependent formation of adenochrome from L-epinephrine at 500 uM; type: protein assay; procedure, shortened: as §1
Platelet [5] = test: Inhibition of 500 uM arachidonate-induced platelet aggregation in human platelet-rich plasma at 10 uM by turbidometric method; type: functional; procedure, shortened: as §2
Platelet [6] = test: Inhibition of 300 uM arachidonate-induced platelet aggregation in human platelet-rich plasma at 10 uM by turbidometric method; type: functional; procedure, shortened: as §2
[7] = target: T1, Cyclooxygenase (Bos taurus); test: Inhibition of cyclooxygenase activity in bovine seminal vesicles assessed as arachodonic acid dependent formation of adenochrome from L-epinephrine at 100 uM; type: protein assay; procedure, shortened: as §1

SMILES	inhibition [1] [%]	inhibition (INH) (Platelet [2]) [%]	inhibition (Platelet [3])	inhibition [4]	inhibition (INH) (Platelet [5]) [%]	inhibition (INH) (Platelet [6]) [%]	inhibition [7]
CCCCCCCN[C@H]1CCC[C@@H]1CCCCCCC(=O)O (relative stereo)	< 10	66	inactive	inactive	19	100	–
CCCCCNCC[C@@H]1CCC[C@@H]1CCCCCCC(=O)O	–	16	inactive	–	0	91	inactive
CCCCCCN[C@H]1CCC[C@@H]1CCCCCCC(=O)O (relative stereo)	–	0	–	inactive	0	14	–
O=C(O)CCCCCC[C@@H]1CCC[C@@H]1NCc1ccccc1 (relative stereo)	–	–	inactive	–	–	–	–
CCCCCCCCN[C@H]1CCC[C@@H]1CCCCCCC(=O)O (relative stereo)	–	7	–	30%	0	71	–
CCCCCCCCN[C@H]1CCC[C@H]1CCCCCCC(=O)O (relative stereo)	–	11	–	30%	0	50	–
O=C(O)CCCCCC[C@H]1CCC[C@@H]1NCc1ccccc1 (relative stereo)	–	0	inactive	inactive	0	0	–
CCCCCCCN[C@H]1CCC[C@H]1CCCCCCC(=O)O (relative stereo)	–	11	inactive	inactive	0	43	–
